# Compound activity: PubChem, several laboratories
# Only some compounds are listed: those with a hit (about 2% of all), similar ones and a draw of the others.
# Myeloid diff 2 = induction of myeloid progenitor differentiation, primary screen, cell-based, flow cytometry, MLPCN library. ER-HoxA9 myeloid progenitors, lysozyme-GFP differentiation. calls only at 10 µM. hit rate 1% among 360,000;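 active means normalized GFP-positive differentiation at or above the plate's own cutoff, the solvent-only control mean plus 3 SD; inconclusive means no clear call, values can overlap the other calls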;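 further: cells exposed to compound for four days before flow analysis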
# NR2E3 ag-1 = NR2E3 agonists in two-hybrid cells, primary screen, cell-based, luminescence, CHO-S, Gal4-NCOR/VP16-NR2E3; Photoreceptor-specific nuclear receptor (Homo sapiens), Q9Y5X4; luciferase; inhibition of corepressor binding, % at 3.98 µM; hit rate 0.35% among 360,000; AID 602229, 2012;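 active means inhibition above the mean of all tested compounds plus 3 SD, cut at about 70% in these data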;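 further: 0% = DMSO with NR2E3 transfected cells and 100% = cells lacking NR2E3 construct; higher means lower luciferase signal from less NR2E3 corepressor binding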
# Target sequence (Q9Y5X4 whole entry, looked up, the tested form may be a part): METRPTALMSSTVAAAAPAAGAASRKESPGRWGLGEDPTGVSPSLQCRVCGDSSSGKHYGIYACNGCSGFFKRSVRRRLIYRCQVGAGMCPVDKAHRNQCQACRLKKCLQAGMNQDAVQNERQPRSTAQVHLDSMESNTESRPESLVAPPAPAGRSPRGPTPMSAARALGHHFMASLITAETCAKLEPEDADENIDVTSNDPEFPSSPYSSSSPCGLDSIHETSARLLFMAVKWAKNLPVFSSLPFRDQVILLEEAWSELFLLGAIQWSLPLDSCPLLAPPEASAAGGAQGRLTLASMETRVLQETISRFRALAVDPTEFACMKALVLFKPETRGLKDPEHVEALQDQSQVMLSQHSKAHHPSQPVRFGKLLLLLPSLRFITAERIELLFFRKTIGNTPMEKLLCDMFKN
# T cell HTS = modulators of CD8 T cell-vesicle binding, primary screen, mouse 2C CD8+ T cells, flow cytometry; response (vesicle binding), % at 7 µM; hit rate 0.068% among 330,000; 2C CD8+ T cell-vesicle binding; hits give low values; AID 2052, 2009;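 active means response, share of CD8 T cells binding vesicles, and their 90th percentile fluorescence all below set limits, cut at about 80% in these data, passing the limit was not always enough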;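 further: values below 100% mean blocked vesicle binding to the CD8+ T cells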
#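 Test system: purified 2C TCR transgenic mouse naive CD8+ T cells. Probe or stimulus: QL9-peptide-loaded Drosophila micro-vesicles bearing Ld, ICAM-1 and B7-1. Incubation: binding step 1.5 h, 37 °C, antibody labelling 20 min, ice. Measured by: flow cytometry of vesicle-bound cells.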
# NR2E3 ag-2 = inhibitors of NR2E3-RetCOR corepressor binding, primary screen, NR2E3 agonist project, biochemical, TR-FRET, GST-NR2E3, biotin-RetCOR; AID 2300, 2010; Photoreceptor-specific nuclear receptor (Homo sapiens), Q9Y5X4; hit rate 0.12% among 320,000; inhibition of corepressor binding, % at 4.78 µM; 1536-well;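 active means percent inhibition above the cutoff of mean plus 3 SD of all tested compounds, set per screening campaign, cut at about 20% in these data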;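 further: 0% = DMSO wells and 100% = biotin wells as full block of FRET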
#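 Material: NR2E3–RetCOR corepressor complex | Quantity: 1.35 nM GST-tagged NR2E3 final | Schedule: 5 h at 4 °C | Replication: Singlicate compound wells | Reagent: RetCOR corepressor, biotinylated, 7 nM | Controls: Biotin wells as high control, 0.6% DMSO wells as low control | Signal: TR-FRET, Eu(K)-anti-GST donor, streptavidin-D2 acceptor, ex 340, em 617/671 nm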
# FXN GAA850 act = FXN promoter activators, primary screen, cell-based, luciferase luminescence, HEK293 lucGAA850. hit rate 0.56% among 360,000. HEK293 lucGAA850 FXN promoter luciferase reporter, 24 h; percent of 10 µM SAHA response. AID 540364, 2011. activation, % at 6 µM;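 active means activation above the average of all compounds screened plus 3 SD, cutoff fixed separately per campaign, cut at about 7.5% in these data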;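 further: 0% = DMSO wells and 100% = 10 µM SAHA wells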
# GAA30 counter = GAA30 FXN promoter activators, confirmation, counter-screen for GAA850 frataxin promoter activator project, cell-based, luminescence, HEK293, lucGAA30, triplicate; shares compounds with FXN GAA850 act; HEK293 lucGAA30 FXN promoter luciferase, 24 h; DMSO = 0%, 5 µM ipriflavone = 100%; activation, % at 6 µM; hit rate 66% among 1,900; AID 588350, 2011;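 active means mean activation above the mean of solvent-only control wells plus 3 SD, cut at about 22% in these data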;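 further: counterscreen of GAA850 promoter hits where activity marks nonselective or luminescence artifacts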
# GAA850 confirm = FXN GAA850 promoter activators in reporter cells, confirmation, cell-based, luminescence, HEK293 lucGAA850, triplicate. hit rate 86% among 1,900. shares compounds with FXN GAA850 act. activation, % at 6 µM. HEK293 lucGAA850 FXN promoter luciferase reporter, 24 h; 100% = activation by SAHA;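 active means mean activation above a set limit taken from the primary screen, cut at about 8% in these data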;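 further: 0% = DMSO wells and 100% = 10 µM SAHA wells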
# Active calls of the source: *; i = inactive; ? = inconclusive; / = no result shown.
SMILES,Myeloid diff 2,NR2E3 ag-1,T cell HTS,NR2E3 ag-2,FXN GAA850 act,GAA30 counter,GAA850 confirm
CC(=O)c1cccc(NC(=O)/C=C/c2ccc([N+](=O)[O-])s2)c1,/,-20.1,/,/,7.2,/,/
CSc1nc(N)nc(SC2C=CCCC2)c1C#N (stereo not given),i,-113.6,650.0,-3.1,12.6*,40.5*,21.6*
CC(C)c1cc(C(=O)Nc2cc(Br)ccc2O)no1,i,-80.2,546.9,6.8,9.9*,96.8*,33.2*
S=c1[nH]nc(-c2ccco2)n1/N=C/C(Cl)=C/c1ccccc1,i,7.4,333.7,0.6,8.0*,78.3*,32.4*
COC(=O)c1ccc(CSc2nc3ccccc3c(=O)n2-c2ccccc2)o1,i,2.6,319.5,5.1,15.6*,20.5,12.4*
Oc1cccc2ccc(/C=C/c3cccs3)nc12,i,-148.5,259.6,1.4,11.2*,35.2*,23.8*
O=C1NC(Cc2ccccc2)c2nc3cc(Cl)ccc3c(=O)n2-c2ccccc21 (stereo not given),/,/,251.4,/,/,/,/
O=C(/C=C/c1ccccc1[N+](=O)[O-])c1ccccc1Br,i,2.1,339.2,-2.2,9.0*,74.7*,42.9*
O=S(=O)(N/N=C\C=C\c1ccccc1)c1ccc(Br)cc1,i,-16.6,400.9,2.0,-0.7,/,/
Cc1cccc(NC(=O)Nc2cccc(C#N)c2)n1,i,-17.0,i,2.4,8.0*,90.3*,70.3*
Cc1ccsc1/C=C/c1ccc2cccc(O)c2n1,i,-137.2,173.2,-2.0,8.5*,4.4,24.4*
N#CCC(=O)Nc1ccc(C(=O)N2CCN(c3ccccn3)CC2)cc1,i,-30.6,176.9,-6.9,-2.5,/,/
Cc1cccc(NC(=O)Nc2ccc(Br)cc2)n1,?,-78.8,725.2,0.9,5.5,/,/
COC(=O)c1ccc(CSc2ncn[nH]2)o1,i,-17.6,321.9,0.7,-0.4,/,/
Cc1cc(C)c2nc(N)sc2c1,i,-38.7,337.4,0.2,1.2,/,/
O=C(/C=C/c1cccs1)c1cc(Cl)ccc1O,i,-25.7,724.2,-2.1,1.0,/,/
CCN1C(=O)/C(=C/C=C2/Sc3ccccc3N2CCO)SC1=S,i,-24.7,191.2,-0.8,-0.6,/,/
Cc1cccc(C(=O)N[C@H](C(=O)OCC(=O)NC(=O)c2cccn2C)C(C)C)c1,i,5.9,67.9,-4.2,1.3,/,/
C(=C\c1nc(-c2cccnc2)no1)/c1ccccc1,i,-146.2,375.5,-1.2,8.7*,123.9*,42.6*
CC1CCN(c2ccc(NC(=O)c3ccc([N+](=O)[O-])o3)cc2)CC1,?,15.4,240.5,-3.2,10.5*,79.9*,62.6*
CC(Oc1ccccc1)C(=O)Nc1nc(-c2ccccn2)cs1 (stereo not given),i,-1.5,/,/,-1.5,/,/
Cn1c(CS(=O)Cc2c(Cl)cccc2Cl)nnc1SCc1c(Cl)cccc1Cl (stereo not given),i,18.7,297.9,1.4,10.5*,24.8*,9.3*
OC12CCCCC1C(c1ccc3c(c1)OCO3)N(Cc1cccc(F)c1)CC2 (stereo not given),i,-6.5,/,/,11.7*,20.0,12.7*
CC1=CC(C)(C(Cl)(Cl)Cl)C(C)=CC1=NO (stereo not given),i,-15.4,/,/,2.3,/,/
O=C(NCc1ccco1)c1ccc(Cn2c(=O)c3ccccc3n(Cc3cccc(F)c3)c2=O)cc1,i,-0.9,380.9,7.7,8.0*,4.8,7.3
SMILES,Myeloid diff 2,NR2E3 ag-1,T cell HTS,NR2E3 ag-2,FXN GAA850 act,GAA30 counter,GAA850 confirm
O=C(NNc1ncnc2ccccc12)c1cccc(Cl)c1,i,-99.6,546.0,-3.2,5.0,/,/
CC(C)c1ccc(N(C(=O)c2csnn2)C(C(=O)NC2CCCC2)c2ccncc2)cc1 (stereo not given),i,-145.4,449.8,4.1,20.0*,67.3*,24.5*
COC(=O)c1ccc(CSc2ncnc3c2sc2nc(N4CCOCC4)c4c(c23)CCCC4)o1,i,1.0,261.5,-1.2,13.3*,11.6,15.2*
N#CCC(=O)Nc1ccc(C(=O)OCC(=O)N(C2CCCCC2)C2CCCCC2)cc1,i,-21.6,336.6,-4.6,-0.2,/,/
Cc1cc(C(=O)Cn2ncc(Cl)c(Cl)c2=O)c(C)n1CC(F)(F)F,?,-15.9,380.0,7.2,13.7*,20.9,22.5*
O=C(Nc1ccc(OCc2ccccc2)cc1)Nc1nnc([C@H]2C[C@H](O)[C@@H](CO)O2)s1,i,-16.9,/,/,-1.1,/,/
Cc1cc2c([nH]c3ccccc32)c2c1OC(C)(C)C=C2,i,-86.4,143.8,-0.6,8.2*,123.5*,46.2*
Cc1cc(C)n(C(=O)/C(C#N)=N/Nc2cc(Cl)cc(Cl)c2)n1,i,0.6,199.3,-3.5,0.1,/,/
N#Cc1ccccc1Cn1c(=O)n(Cc2ccc(C(=O)NCc3ccco3)cc2)c(=O)c2sccc21,i,12.6,334.7,1.6,11.8*,22.5*,7.8*
Cc1c(Cl)ccc2sc(NC(=O)c3ccco3)nc12,i,-146.6,588.4,2.9,7.7*,104.8*,37.5*
N#Cc1c(-c2ccccc2)cc(C2CC2)nc1N,i,-9.8,211.8,3.3,8.3*,12.8,9.5*
CC(=O)c1cc2c(C)c(C(=O)c3ccccc3)oc2cc1O,i,-114.3,162.2,0.8,8.8*,121.7*,39.1*
O=C(NCc1ccccn1)[C@@H]1CCCN1C(=O)[C@@H]1CCCN1C(=O)c1ccc(Cl)cc1,i,-3.5,/,/,/,/,/
COc1ccccc1-n1c(=O)c(C#N)c(-c2ccc([N+](=O)[O-])cc2)c2cc(C(=O)c3cc(F)ccc3O)cnc21,i,-8.5,201.9,3.6,0.0,/,/
COCCn1c(N)c(C(=O)NCc2cccs2)c2nc3ccccc3nc21,i,12.2,i,7.8,-2.4,/,/
